Where only a bound is given, the exact number is not on record here.

Our source for the IC50, EC50 and CC50 values is ChEMBL document CHEMBL1145988, “A conformationally locked analogue of the anti-HIV agent stavudine. An important correlation between pseudorotation and maximum amplitude” (J Med Chem, 2003).

In assay [1] the target is Human immunodeficiency virus type 1 reverse transcriptase (Human immunodeficiency virus 1, UniProt Q72547). The experiment in a line: Inhibitory concentration required against Reverse transcriptase (RT). The procedure, abridged: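 Wild-type HIV-1 RT (1.0 μg) extends -47 primer annealed to single-stranded M13mp18 DNA. Run 30 min at 37 °C, then TCA-precipitated, filtered, scintillation counted; duplicate.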

A further assay has as its system MT2. The experiment in a line: Effective concentration required to protect MT-2 cells against cytopathogenicity of HIV-1 LAI. The note with it: Homo sapiens. Format: functional, cell-based. The procedure, abridged: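 MT-2 cells (2×10^3) challenged with 100 TCID50 HIV-1 LAI and cultured with compound. MTT read-out on day 7 gives EC50 for 50% protection; run in duplicate.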
A general note: Cytopathic effects are the visible damage that an infection or toxin causes in cultured cells.

Assay [2] can be described thus: Effective concentration required to inhibit P24 antigen production in PHA-PBM cells exposed to HIV-1 LAI. Format: functional, cell-based. The note with it: Homo sapiens, PBMC. The procedure, abridged:
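PHA-stimulated PBM cells at 1×10^6/mL exposed to 50 TCID50 HIV-1 LAI with 10-fold serial drug dilutions, triplicate. p24 antigen measured by radioimmunoassay after 7 days of culture. EC50 set against p24 in drug-free controls.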

Assay [3] deals with CCRF-CEM. The assay is described as follows: Effective concentration required to protect Human T-Lymphocyte (CEM) cells against cytopathogenicity of HIV-1 (IIIB). The class given is functional, cell-based. The procedure, abridged:
(§1)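 CEM cells at 4.5×10^5 cells/mL infected with 100 CCID50/mL of HIV-1 or HIV-2, then mixed 1:1 with compound dilutions (final 200, 40, 8, 0.32, 0.062 μg/mL) and held at 37 °C. Syncytia counted microscopically after 4–5 days. EC50 is the concentration preventing syncytium formation by 50%.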

The test system of assay [4] is CCRF-CEM. The experiment in a line: Effective concentration required to protect activity Human CEM/TK- cells against cytopathogenicity of HIV virus. The class given is functional, cell-based.
Assay [5] has as its system CCRF-CEM. The assay is described as follows: Effective concentration required to protect Human T-Lymphocyte (CEM) cells against cytopathogenicity of HIV-2 (ROD). The class given is functional, cell-based. The procedure, abridged: as §1
Assay [6] has as its system CCRF-CEM. The assay is described as follows: Cytostatic concentration required to inhibit Human T-Lymphocyte (CEM) cells proliferation caused by HIV-1 (IIIB). The class given is functional. A digest of the protocol:
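CEM cell proliferation measured; value is concentration inhibiting proliferation by 50%.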

The next assay relates to MT4. The assay is described as follows: Effective concentration required to protect MT-4 cells against cytopathogenicity of HIV-1 LAI. Format: functional, cell-based. The note with it: Homo sapiens. A digest of the protocol: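 MT-4 cells (3×10^4) exposed to 100 TCID50 HIV-1 LAI and cultured with compound. Viability read by MTT assay on day 5. EC50 taken as 50% protection against cytopathogenicity; duplicate assays.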

On to `Cc1cn([C@H]2C=C[C@@H](COP(=O)(O)OP(=O)(O)OP(=O)(O)O)O2)c(=O)[nH]c1=O`, for which the IC50 (commonly the concentration that inhibits the measured activity by half) in assay [1] was 80 nM.

Consider `Cc1cn([C@H]2C=C[C@]3(CO)C[C@H]23)c(=O)[nH]c1=O`, for which the EC50 (commonly the concentration at which the effect is half-maximal) in the assay on MT2 is 6100 nM; in assay [2], 60 nM; in the assay on CCRF-CEM [3], 960 nM; with CCRF-CEM [4], more than 250 µM; in the assay on CCRF-CEM [5], 1450 nM; in the assay on MT4, 6900 nM. Further, the CC50 (in general, the concentration that lowers cell viability or growth by half) in the assay with CCRF-CEM [6] is more than 250 µM.

Compound `Cc1cn([C@H]2C=C[C@]3(COP(=O)(O)OP(=O)(O)OP(=O)(O)O)C[C@H]23)c(=O)[nH]c1=O` displayed an IC50 in assay [1] of 650 nM.

For the compound `Cc1cn([C@H]2C=C[C@@H](CO)O2)c(=O)[nH]c1=O` [STAVUDINE], the EC50 in the assay with MT2 came to 1800 nM; in assay [2] it was 40 nM; in the assay on CCRF-CEM [3] it was 210 nM; in the assay on CCRF-CEM [4] it was 27 µM; in the assay on CCRF-CEM [5], 400 nM; with MT4, 710 nM. In the assay with CCRF-CEM [6], this compound registered a half-maximal cytotoxic concentration (CC50) of 93 µM.

With `Cc1cn([C@H]2C[C@H](N=[N+]=[N-])[C@@H](CO)O2)c(=O)[nH]c1=O` [ZIDOVUDINE], the figures for the concentration giving a half-maximal response (EC50) in the assay on MT2 and in the assay with MT4 were 30 nM and 20 nM, respectively.
